From ChEMBL document CHEMBL1150335, “Benzoylurea derivatives as a novel class of antimitotic agents: synthesis, anticancer activity, and structure-activity relationships” (J Med Chem, 2008)
Calls of active or inactive are those of the source. No cut-off for these calls is given here.

How the values were obtained:
[1] = tested on: CCRF-CEM; assay: Antiproliferative activity against human CEM cells after 72 hrs by trypan blue assay; format: functional, cell-based
Summary of the method: (§1)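 Cells kept in RPMI-1640 with 10% heat-inactivated fetal calf serum, penicillin and streptomycin, 5% CO2, 37 °C, used in exponential growth. 1 × 10⁵ cells per well exposed to compound at 0.001–10 µM at 37 °C (48 h in methods, 72 h in table footnotes). Viability by Trypan blue versus untreated controls. IC50 by nonlinear regression, duplicate, three repeats.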

[2] = Inhibition of beta tubulin polymerization at 20 uM
[3] = tested on: Bel-7402; assay: Antitumor activity against human Bel7402 cells xenografted BALB/c mouse assessed as inhibition of tumor growth at 5 mg/kg, ip q2d after 25 days relative to control; format: functional; conditions: Bel-7402, ip, 600 h, route intraperitoneal
Summary of the method: (§2)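 Male Balb/c nude mice (16-20 g, 6-7 weeks) given sc Bel-7402 cells, 5 × 10⁶ per mouse, on the back. Six injections q2d. Tumor volume measured weekly by calipers = length × width² × 0.52. Body weight recorded before and after treatment.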

[4] = tested on: MCF7; assay: Antiproliferative activity against human MCF7 cells after 72 hrs by trypan blue assay; format: functional, cell-based; conditions: MCF7, 72 h; summary of the method: as §1
[5] = tested on: CCRF-CEM; assay: Cell cycle arrest in human CEM cells assessed as accumulation at M phase at <0.01 uM after 12 hrs by flow cytometry; format: functional
[6] = tested on: Bel-7402; assay: Antitumor activity against human Bel7402 cells xenografted BALB/c mouse assessed as inhibition of tumor growth at 10 mg/kg, ip q2d after 25 days relative to control; format: functional; conditions: Bel-7402, ip, 600 h, route intraperitoneal; summary of the method: as §2
[7] = tested on: Mus musculus; assay: Toxicity in human Bel7402 cells xenografted BALB/c mouse assessed as body weight at 10 mg/kg, ip q2d after 25 days relative to control; format: organism-based, Bel-7402; parameters: dose 10 mg/kg, route intraperitoneal; conditions: in vivo, 600 h; summary of the method: as §2
[8] = tested on: Daudi; assay: Antiproliferative activity against human Daudi cells after 72 hrs by trypan blue assay; format: functional, cell-based; summary of the method: as §1
[9] = tested on: Bel-7402; assay: Antitumor activity against human Bel7402 cells xenografted ip dosed BALB/c mouse assessed as inhibition of tumor growth after 25 days relative to control; format: functional; conditions: Bel-7402, ip, 600 h
Summary of the method: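 Male Balb/c nude mice (16-20 g, 6-7 weeks) given sc Bel-7402 cells (5 × 10⁶/mouse) on the back. On day 12 they were randomized (5/group) to solvent control or 5 or 10 mg/kg ip, six doses q2d. Tumors were measured weekly by caliper, volume = length × width² × 0.52. Inhibition was taken versus solvent-treated controls on day 25 post-treatment.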

[10] = tested on: Bel-7402; assay: Antiproliferative activity against human Bel7402 cells after 72 hrs by trypan blue assay; format: functional, cell-based; conditions: Bel-7402, 72 h; summary of the method: as §1
[11] = Antiproliferative activity against human MIA cells after 72 hrs by trypan blue assay; format: functional, cell-based; summary of the method: as §1
[12] = tested on: CCRF-CEM; assay: Cell cycle arrest in human CEM cells assessed as morphological changes at 0.014 uM after 24 hrs by Giemsa staining
[13] = Antiproliferative activity against human DND1A cells after 72 hrs by trypan blue assay; format: functional, cell-based; summary of the method: as §1
[14] = tested on: PC-3; assay: Antiproliferative activity against human PC3 cells after 72 hrs by trypan blue assay; format: functional, cell-based; conditions: PC-3, 72 h; summary of the method: as §1
[15] = tested on: LoVo; assay: Antiproliferative activity against human LOVO cells after 72 hrs by trypan blue assay; format: functional, cell-based; summary of the method: as §1
[16] = tested on: CCRF-CEM; assay: Cell cycle arrest in human CEM cells assessed as accumulation at G2/M phase at 0.22 uM after 4 to 24 hrs by flow cytometry; format: functional, cell-based
Summary of the method: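 CEM cells exposed to 0.22 µM compound or left untreated for 4, 12 or 24 h. Fixed in 70% ethanol for at least 12 h at 4 °C, then RNase A 50 µg/mL at 37 °C for 30 min and propidium iodide 50 µg/mL final at 4 °C for 30 min. At least 10⁴ events read by flow cytometry for DNA profile.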

[17] = tested on: DU-145; assay: Antiproliferative activity against human DU145 cells after 72 hrs by trypan blue assay; format: functional, cell-based; conditions: DU-145, 72 h; summary of the method: as §1
[18] = tested on: CCRF-CEM; assay: Induction of apoptosis in human CEM cells assessed as Bcl2 phosphorylation at 0.014 to 0.27 uM after 12 to 24 hrs by Western blot; format: functional, cell-based
Summary of the method: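 CEM cells exposed to 0.014–0.27 µM for 12 or 24 h, then lysed in Tris-HCl pH 7.4 buffer with detergents and protease/phosphatase inhibitors. Equal lysate run on 10% SDS-PAGE and transferred to PVDF. Blocked in 5% milk/TBST, probed with anti-Bcl-2 monoclonal and HRP secondary, detected by ECL; phosphorylated Bcl-2 seen as a separate band.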

[19] = Inhibition of beta tubulin polymerization
[20] = Inhibition of beta tubulin polymerization at 1 uM

Compound: NC(=O)NC(=O)c1cc(NC(=O)CCl)ccc1F
- IC50 [1]: 7.68 µM

Compound: CC[C@]1(O)C[C@H]2CN(CCc3c([nH]c4ccccc34)[C@@](C(=O)OC)(c3cc4c(cc3OC)N(C=O)[C@H]3[C@@](O)(C(=O)OC)[C@H](OC(C)=O)[C@]5(CC)C=CCN6CC[C@]43[C@@H]65)C2)C1
- Activity [2]: Active

Compound: NC(=O)NC(=O)c1cc(NC(=O)CBr)ccc1Br
- IC50 [1]: 1.16 µM

Compound: COC(=O)c1cc(NC(=O)CI)cc(C(=O)NC(N)=O)c1
- IC50 [1]: 1.91 µM

Compound: COC(=O)c1cc(NC(=O)CBr)cc(C(=O)NC(N)=O)c1
- IC50 [1]: 1.3 µM

Compound: CC(Br)C(=O)Nc1ccc(C(=O)NC(N)=O)o1 (stereo not given)
- IC50 [1]: 9.44 µM

Compound: Cc1c(NC(=O)C(C)Br)cccc1C(=O)NC(N)=O (stereo not given)
- IC50 [1]: 0.48 µM

Compound: Cc1c(NC(=O)C(C)Cl)cccc1C(=O)NC(N)=O (stereo not given)
- IC50 [1]: > 20 µM

Compound: NC(=O)NC(=O)c1cc(NC(=O)CBr)ccc1F
- inhibition in vivo at 5 mg/kg [3]: 37%
- IC50 [4]: 0.08 µM
- Activity [5]: 31.3%
- inhibition in vivo at 10 mg/kg [6]: 52%
- Activity [7]: 18.6 g
- IC50 [1]: < 0.01 µM
- IC50 [8]: 0.015 µM

Compound: CC(Br)C(=O)Nc1ccc(Br)c(C(=O)NC(N)=O)c1 (stereo not given)
- IC50 [1]: 7.63 µM

Compound: NC(=O)NC(=O)c1cccc(NC(=O)CI)c1
- LD50 [9]: 31 mg/kg
- inhibition in vivo at 10 mg/kg [6]: 57%
- IC50 [1]: < 0.01 µM

Compound: CC(Br)C(=O)Nc1ccc(F)c(C(=O)NC(N)=O)c1 (stereo not given)
- IC50 [1]: 0.52 µM

Compound: NC(=O)NC(=O)c1ccc(NC(=O)CCl)o1
- IC50 [1]: 16.6 µM

Compound: C[C@@H](Br)C(=O)Nc1cccc(C(=O)NC(N)=O)c1
- IC50 [1]: 1.47 µM

Compound: NC(=O)NC(=O)c1csc(NC(=O)CBr)c1
- IC50 [1]: 1.13 µM

Compound: NC(=O)NC(=O)c1ccc(Cl)c(NC(=O)CBr)c1
- IC50 [1]: 2.91 µM

Compound: COc1ccc(C(=O)NC(N)=O)cc1NC(=O)CBr
- IC50 [1]: 1.88 µM

Compound: CC(Br)C(=O)Nc1cc(C(=O)NC(N)=O)cs1 (stereo not given)
- IC50 [1]: 3.94 µM

Compound: NC(=O)NC(=O)c1ccc(NC(=O)CBr)o1
- IC50 [1]: 4.05 µM

Compound: NC(=O)NC(=O)c1cc(NC(=O)CBr)cc([N+](=O)[O-])c1
- IC50 [1]: 1.53 µM

Compound: Cc1c(NC(=O)CBr)cccc1C(=O)NC(N)=O
- IC50 [1]: 1.71 µM

Compound: CC(Br)C(=O)Nc1cc(C(=O)NC(N)=O)cc([N+](=O)[O-])c1 (stereo not given)
- IC50 [1]: 1.58 µM

Compound: NC(=O)NC(=O)c1ccc(O)c(NC(=O)CCl)c1
- IC50 [1]: > 20 µM

Compound: NC(=O)NC(=O)c1ccc(F)c(NC(=O)CBr)c1
- IC50 [1]: 2.29 µM

Compound: COc1ccc(C(=O)NC(N)=O)cc1NC(=O)CCl
- IC50 [1]: > 20 µM

Compound: C[C@H](Br)C(=O)Nc1cccc(C(=O)NC(N)=O)c1
- IC50 [1]: 1.47 µM

Compound: NC(=O)NC(=O)c1cc(NC(=O)CBr)ccc1Cl
- IC50 [1]: 0.54 µM

Compound: CC(Br)C(=O)Nc1cc(C(=O)NC(N)=O)ccc1Cl (stereo not given)
- IC50 [1]: 9.8 µM

Compound: CC(Br)C(=O)Nc1cc(C(=O)NC(N)=O)ccc1F (stereo not given)
- IC50 [1]: 3.13 µM

Compound: Cc1c(NC(=O)CCl)cccc1C(=O)NC(N)=O
- IC50 [1]: 2.7 µM

Compound: Cc1ccc(NC(=O)C(C)Br)cc1C(=O)NC(N)=O (stereo not given)
- IC50 [1]: > 20 µM

Compound: NC(=O)NC(=O)c1cc(NC(=O)CI)ccc1F
- IC50 [10]: 0.16 µM
- inhibition in vivo at 5 mg/kg [3]: 62%
- IC50 [4]: < 0.01 µM
- IC50 [11]: 0.054 µM
- Activity [12]: Active
- IC50 [13]: 0.02 µM
- IC50 [14]: 0.19 µM
- IC50 [15]: 0.19 µM
- LD50 [9]: 38.8 mg/kg
- Activity [5]: 37.6%
- Activity [16]: Active
- IC50 [17]: 0.22 µM
- Activity [18]: Active
- inhibition in vivo at 10 mg/kg [6]: 86%
- Activity [7]: 21.6 g
- IC50 [1]: < 0.01 µM
- IC50 [8]: < 0.01 µM
- IC50 [19]: 0.71 µM
- Activity [20]: Active

Compound: COc1ccc(NC(=O)CBr)cc1C(=O)NC(N)=O
- IC50 [1]: 1.57 µM

Compound: Cc1ccc(NC(=O)CBr)cc1C(=O)NC(N)=O
- IC50 [1]: 4.76 µM

Compound: NC(=O)NC(=O)c1ccc(O)c(NC(=O)CBr)c1
- IC50 [1]: > 20 µM

Compound: COC(=O)c1cc(NC(=O)C(C)Br)cc(C(=O)NC(N)=O)c1 (stereo not given)
- IC50 [1]: 2.7 µM

Compound: NC(=O)NC(=O)c1cc(NC(=O)CCl)ccc1Cl
- IC50 [1]: 2.44 µM

Compound: COc1ccc(C(=O)NC(N)=O)cc1NC(=O)C(C)Br (stereo not given)
- IC50 [1]: > 20 µM

Compound: Cc1ccc(C(=O)NC(N)=O)cc1NC(=O)CBr
- IC50 [1]: 4.28 µM

Compound: CC(=O)O[C@H]1C(=O)[C@@]2(C)[C@H]([C@H](OC(=O)c3ccccc3)[C@]3(O)C[C@H](OC(=O)[C@H](O)[C@@H](NC(=O)c4ccccc4)c4ccccc4)C(C)=C1C3(C)C)[C@]1(OC(C)=O)CO[C@@H]1C[C@@H]2O
- Activity [2]: inactive

Compound: COc1ccc(C(=O)NC(N)=O)cc1NC(=O)C(C)Cl (stereo not given)
- IC50 [1]: > 20 µM

Compound: Cc1ccc(C(=O)NC(N)=O)cc1NC(=O)C(C)Cl (stereo not given)
- IC50 [1]: > 20 µM

Compound: Cc1ccc(C(=O)NC(N)=O)cc1NC(=O)C(C)Br (stereo not given)
- IC50 [1]: 3.36 µM

Compound: NC(=O)NC(=O)c1ccc(F)c(NC(=O)CCl)c1
- IC50 [1]: > 20 µM

Compound: CC(Br)C(=O)Nc1ccc(Cl)c(C(=O)NC(N)=O)c1 (stereo not given)
- IC50 [1]: 2.55 µM

Compound: Cc1ccc(C(=O)NC(N)=O)cc1NC(=O)CCl
- IC50 [1]: 3.36 µM

Compound: CC(Cl)C(=O)Nc1cc(C(=O)NC(N)=O)ccc1Cl (stereo not given)
- IC50 [1]: > 20 µM

Compound: NC(=O)NC(=O)c1ccc(Cl)c(NC(=O)CCl)c1
- IC50 [1]: 15.9 µM

Compound: Cc1ccc(NC(=O)CI)cc1C(=O)NC(N)=O
- IC50 [1]: 20 µM
